To fix the notation:
B1: tRNA (parent)
chain: GUUCCGUUGGCGUAAUGGUAACGCGUCUCCCUCCUAAGGAGAAGACUGCGGGUUCGAGUCCCGUACGGAACG

Fewer inactive variants are shown than the library holds.

Variants of B1 are the subject of this data set. Kind of data set: yeast fitness relative to wild type (ratio to wild type); higher = fitter; tRNA-Arg(CCU), competitive growth, 37 C, YPD. The method, boiled down: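 A pool of Saccharomyces cerevisiae strains, each with a tRNA-Arg(CCU) gene variant at the native genomic locus, was competed in YPD at 37°C for 24 hours across six parallel replicates. The variants had been chemically synthesised at a 3% per-site mutation rate over 69 sites, and gene amplicons before and after competition were read by 100-nucleotide paired-end sequencing. Darwinian fitness relative to wild type rested on changes in genotype frequencies. Genotypes required ≥ 100 starting reads, and estimates < 0.5 were set to 0.5.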
For GUUCCGUUGGUGUAAUGGUAACGCGUCUCCCUCCUAAGGAGAAGACUGCAGGUUCGAGUCCCAUUCGGAACG, the yeast fitness is no more than 0.5.

On to GUUCCGUUGGUGAAAUGGUAACGCGUCUCCCUCCUAAGGAGAAGACUGCGGGUUCGUGUCCCGGGCGGAACG, for which the yeast fitness was no more than 0.5.

On to GUUCCGUUGGUGUAAUGGUAACGCGUCUCCCUCCUAAGGAGAAGACUGCGGGUUCAAGUCCCGUACUGAACG, for which the yeast fitness was 0.526.

For GUUCCGUUGGUGUAAUGGUAACGCGUCUCCCUCCUAAGGAGAAGACUGCGGCUUCGAGUCCCGUACGGAACG, the yeast fitness turned out to be 0.707.

With GUUCCGUUGGUGUAAUGGUAACGCGUCUCCCUCCUAAGGAGAAGACUGCGGAUUCGAGUCCCGUACGGAACG, the yeast fitness turned out to be 0.827.

Consider GUUCCGUUGGUGUAAUGGAAACGCGUCUCCCUCCUAAGGAGAAGACUGCGGGUUCGAGUCCCCUACGGAACG, for which the yeast fitness was found to be 0.53.

In the case of GUUCCGUUGGUGUAAUGGCAACGCGUCUCCCUCCUAAGGAGAAGACUGCGGGUUCGAGUCCCGUACCGAACG, the yeast fitness worked out at 0.566.

For the variant GUUCCGUUGGUGUAACGGUAACGCGCCUCCCUCCUAAGGAGAAGCUUGCGGGUUCGAGUCCCGUACGGAACG, the yeast fitness was no more than 0.5.

As for GUUCCGUUGGUGUAAUGGUAACGCGUCUCCCUCCUAAGGAGAAGACUUCGGGUUCGAGUCCCGUACGGAACG, the yeast fitness was 0.853.

As for GUUCCGUUGGUGUAAUGGUAACGCGUCUCCCUCCUAAGGAGAAGACUCCGGGUUCGAGUCCCGUACGGAACG, the yeast fitness amounted to 0.882.

As to GUUCCGUUGGUGAAAUGGUAACGCGUCUCCCUCCUAAGGCGAAGACUGCGGGUUCGAGUCCCGCACGGAACG, the yeast fitness was no more than 0.5.

Regarding GUUCCGUUGGUGUAAUGGUAACGCGUCUCCCUCCUAAGGAGAAGACUGCAGGUUCGAGUCCCGUACGGAUCG, the yeast fitness was found to be 0.702.

As to GUUCCGUUGGUGUAAUGGUAACGCGUCUCCCUCCUAAGGAGAAGACUGCAGGUUCAAGUCCCGUACGGAACG, the yeast fitness amounted to 0.781.

Turning to GUUCCGUUGGUGUAAUGGUAACGCGUCUCCCUCCUAACGAGAAGACUACGGGUUCGAGUCCCGUACGGAACG, the yeast fitness was 0.57.

GUUCCGUUGGUGAAAAGGUAACGCGUCUCCCUCCUAAGGAGAAGACUGCGGGUACGAGUCCCGUACGGAACG: the yeast fitness came to 0.711.

Take GUUCCGUUGGUGUAACGGCAACGCGUCUCCCUCCUAAGGAGAAGACUGCGGGUUCGAGUCCUGUACGGAGCG: the yeast fitness was 0.524.

On to GUUCCGUUGGUGCAAUGGUAACGCGUCUCCCUCCUAAGGAGACGACUGCGGGUUCGAGUCCCGUACGGAACG, for which the yeast fitness was determined as 0.682.

For GUUCCGUUGGUGUAAAGGUAAAGGGUCUCCCUCCUAAGGAGAAGUCAGCGGGUUCGAGUCCCGUACGGAACG, the yeast fitness was no more than 0.5.

With GUUCCGUUGGUGAAAUGGUAACGCAUCACCAUCCUAAGGAGACGACUGCGGGUUCGAGUGGUGUACGGAACG, the yeast fitness was 0.581.

GUUCCGUUGGUGUAAUGGUAACGCGUCUCCCUCCUAACGAGAAGACUGCGGGUUCGAGUCCCGUACGGAACG: the yeast fitness is 0.715.

Regarding GUUCCGUUGGUGUAAUGGUAACGCGUCUCCCUCCUAAGCAGAAGAUUGCGGGUUCGAGUCCCGUACGGAACG, the yeast fitness was 0.756.

GUUCCGUUGGUGUAACGGCAACGCGUCUCCCUCCUAAGGAGAAGACUGCGGGUUCGAGUCCCGUACGGAACG: the yeast fitness was 0.929.

On to GUUCCGUUGGUGUAAUGGUAACGCCUCUCCCUCCUAAGGUGAAGACUGUGGGUUCGAGUCCCGUACGGAACG, for which the yeast fitness was no more than 0.5.

In the case of GUUCCGUUGGUGUAAAGGUAACGCGUCUCCCUCCUAAGGAGAAGACUGCGGGUUAGAGUCCCGUACGGAACG, the yeast fitness is no more than 0.5.

On to GUUCCGUUGGUGUAAUGGUAACGCGUCUCCCUCCUAAGGAGAAGACUGCGGGUUCGAGUCCCGUACAGUACG, for which the yeast fitness was found to be 0.652.

On to GUUCCGUUGGUGAAAUGGUAAGGAGUCUCCCUCCUAAGGAGAAGAGUGCGGGUUUGAGUCCCGUACGGAACG, for which the yeast fitness was no more than 0.5.

In the case of GUUCCGUUGGUGUAAUGGUAACGCGUCUCCCUCCUAAGGAGAAGACUGCAGGUUCGAGUCCCGUAAGGAACG, the yeast fitness was no more than 0.5.

As to GUUCCGUUGGUGUAAUGGCAAGGCCUCUCCCUUCUAAGCAGAAGACUGCGGGUUCGAGUCCGGUACGGAACG, the yeast fitness is no more than 0.5.

Regarding GUUCCGUUGGUGUAAUGGAAACGCGUCUCCCUCCUAAGGAGGAGACUGCGGGUUCGAGAUCCGUACGGAACG, the yeast fitness was no more than 0.5.

In the case of GUUCCGUUGGUGUAAUGGUAACGCCUCUGCCUCCUAAGGAGAGGACUGGGGGUUCGAGUCCCGUACGGAACG, the yeast fitness stood at 0.546.

As for GUUCCGUUGGUGUAAUGGAAACGCGUCUCCCUCCUAAGGAGAAGACUGCGGGUUCGAGUCCCGUACGGAACG, the yeast fitness was found to be 0.992.

In the case of GUUCCGUUGGUGUAAUGGUAACGCAUCUCCCUCCUAAGGAGAAGACUGCGGGUUCGAGUCCUGUACGGACCG, the yeast fitness came out at 0.67.

With GUUCCGUUGGUGUAAUGGAAACGCGUCUCCCUCCUAAGGAGAUGACUGCGGGUUCGAGUCCCGUUCGGAACG, the yeast fitness worked out at 0.53.

For the variant GUUCCGUUGGUGUAAUGGAAACGCGUCUCCCUCCUACGGCGAAGACUGCGGGUUCGAGUCCCAUACGGAACG, the yeast fitness was no more than 0.5.

Take GUUCCGUUGGUGAAAUGGUAACGCGUCUCCCUCCUAAGGAGAAGACUACGGGUUCGAGUCCCGUACGGAACG: the yeast fitness worked out at 0.59.

With GUUCCGUUGGUGUAAUGGAAACGCGUCUCCCUCCUAAGGAAAAGACUGCGGGUUCGAGUGCCGUGCGGAACG, the yeast fitness was no more than 0.5.

As for GUUCCGUUGGUGUAAUGGUAACGCGUCUCCCUCCUAAGGAGAAGACUGCAGGUUCGAGUCCCGUACGGAACG, the yeast fitness is 0.81.

GUUCCGUUGGUGAAAUGGUAACGCGUCUCCCUCCUAAGGAGAAGAGUGCGGGUUCGAGUCCGGUACGGAACG: the yeast fitness is no more than 0.5.

The values are drawn from the RNAGym collection of RNA variant scans (doi:10.1126/science.aae0568).
